The values that follow come from ChEMBL document CHEMBL1158423, “Antibacterial activity of berberine-NorA pump inhibitor hybrids with a methylene ether linking group” (2009).

In test [1] the test system is Staphylococcus aureus. As to the kind of experiment: Antibacterial activity against Staphylococcus aureus K1758 NorA efflux pump-deficient mutant after 18 hrs by twofold serial dilution method. The test is classed as functional. The following applies: K1758, 18 h. In outline:
(§1)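 Broth microdilution with serial 2-fold dilutions of compound, cells inoculated at 10^5 per mL, in triplicate. MIC is the lowest concentration giving complete growth inhibition over 18 h at 37 °C. Growth is read as absorbance at 600 nm.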

For test [2], the system named is Nucleic Acid. The test is described as follows: Binding affinity to quadruplex Q3 DNA by electrospray ionization mass spectrometry. In kind it is nucleic-acid assay.
Test [3] deals with Nucleic Acid. As to the kind of experiment: Binding affinity to D1 duplex DNA by electrospray ionization mass spectrometry. In kind it is nucleic-acid assay. The method in brief: (§2)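 Duplex D1, D2 or forked F10 was annealed from complementary strands in 0.1 M ammonium acetate. ESI-MS used a 100 V cone voltage; thirty acquisitions were combined, baseline-subtracted and smoothed.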

The subject of test [4] is Staphylococcus aureus. The test is described as follows: Antibacterial activity against wild type Staphylococcus aureus 8325-4 after 18 hrs by twofold serial dilution method. The test is classed as functional. The conditions noted are these: 8325-4, 18 h. In outline: (§3)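 Broth microdilution: cells at 10^5 mL−1 in broth, serial 2-fold dilutions of compound, triplicate determinations; 18 h at 37 °C; growth followed by absorbance at 600 nm. MIC taken as the lowest concentration giving complete growth inhibition.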

The subject of test [5] is Staphylococcus aureus. The test is described as follows: Antibacterial activity against Staphylococcus aureus K2378 overexpressing NorA efflux pump after 18 hrs by twofold serial dilution method relative to berberine. In kind it is functional.
Test [6] has as its system Nucleic Acid. The test is described as follows: Binding affinity to quadruplex Q1 DNA by electrospray ionization mass spectrometry. The test is classed as nucleic-acid assay.
Test [7] concerns Escherichia coli. As to the kind of experiment: Antibacterial activity against Escherichia coli BW-25116 TolC-deficient mutant after 18 hrs by twofold serial dilution method. The test is classed as functional. The following applies: BW25116, 18 h. In outline: as §1
The test system of test [8] is Escherichia coli. The test is described as follows: Antibacterial activity against Escherichia coli ECM116 mar1642 overexpressing […] pump after 18 hrs by twofold serial dilution method. In kind it is functional. The following applies: ECM116, 18 h. In outline: as §1
Test [9] relates to Nucleic Acid. As to the kind of experiment: Binding affinity to F10 duplex DNA by electrospray ionization mass spectrometry. The test is classed as nucleic-acid assay. The method in brief:
as §2

The subject of test [10] is Staphylococcus aureus. As to the kind of experiment: Antibacterial activity against Staphylococcus aureus K2378 overexpressing NorA efflux pump after 18 hrs by twofold serial dilution method. The conditions noted are these: K2378, 18 h. The test is classed as functional. The method in brief: as §1
The test system of test [11] is Escherichia coli. The test is described as follows: Antibacterial activity against Escherichia coli K-12 after 18 hrs by twofold serial dilution method. In kind it is functional. The following applies: K-12, 18 h. The method in brief:
as §3

In test [12] the test system is Escherichia coli. The test is described as follows: Antibacterial activity against Escherichia coli BW-25116 TolC-deficient mutant after 18 hrs by twofold serial dilution method relative to berberine. In kind it is functional, BW25116. In outline:
(§4)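 Broth microdilution with an inoculum of 10^5 cells/mL and serial 2-fold compound dilutions, run in triplicate. Plates were incubated 18 h at 37 °C and growth was read as absorbance at 600 nm. MIC was the lowest concentration giving complete growth inhibition.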

Test [13] concerns Escherichia coli. As to the kind of experiment: Antibacterial activity against Escherichia coli ECM1642 after 18 hrs by twofold serial dilution method. In kind it is functional. The following applies: ECM1642, 18 h. In outline: as §3
The subject of test [14] is Staphylococcus aureus. The test is described as follows: Antibacterial activity against Staphylococcus aureus K1758 NorA efflux pump-deficient mutant after 18 hrs by twofold serial dilution method relative to berberine. In kind it is functional.
In test [15] the test system is Staphylococcus aureus. As to the kind of experiment: Antibacterial activity against wild type Staphylococcus aureus 8325-4 after 18 hrs by twofold serial dilution method relative to berberine. In kind it is functional. In outline:
as §4

Test [16] relates to Escherichia coli. The test is described as follows: Antibacterial activity against Escherichia coli ECM116 mar1642 overexpressing […] pump after 18 hrs by twofold serial dilution method relative to berberine. In kind it is functional. The method in brief: as §4
The test system of test [17] is Nucleic Acid. The test is described as follows: Binding affinity to D2 duplex DNA by electrospray ionization mass spectrometry. In kind it is nucleic-acid assay. In outline: as §2
In test [18] the target is T1, Quinolone resistance protein NorA (Staphylococcus aureus) (UniProt P0A0J7).
T1 sequence (whole entry): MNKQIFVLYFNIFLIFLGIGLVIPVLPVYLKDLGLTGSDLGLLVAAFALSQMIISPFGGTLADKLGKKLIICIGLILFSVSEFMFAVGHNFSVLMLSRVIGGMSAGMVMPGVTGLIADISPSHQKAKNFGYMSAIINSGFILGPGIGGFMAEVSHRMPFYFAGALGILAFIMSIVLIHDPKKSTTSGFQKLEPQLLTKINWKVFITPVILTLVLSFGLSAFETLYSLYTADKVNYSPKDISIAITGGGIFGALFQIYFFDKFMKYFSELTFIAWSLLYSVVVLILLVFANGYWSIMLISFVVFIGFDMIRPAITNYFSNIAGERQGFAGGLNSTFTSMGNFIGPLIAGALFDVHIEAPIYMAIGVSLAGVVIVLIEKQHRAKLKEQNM
The test is described as follows: Inhibition of NorA efflux pump in Staphylococcus aureus K2378 overexpressing NorA efflux pump assessed as inhibition of EtBr efflux at 3 uM. In outline:
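K2378 cells are grown at 37 °C to OD ~0.9, washed in PBS and loaded with 3 μM ethidium bromide plus 30 μg/mL reserpine for 20 min at 37 °C. After ice-cold washes, they are added at OD 0.3 to ice-cold PBS with 10 mM dextrose containing inhibitor at 3 μM final. The no-efflux control is PBS without dextrose plus reserpine. Efflux is read at ex/em 530/600 nm.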

Test [19] concerns Enterococcus faecalis. The test is described as follows: Antibacterial activity against Enterococcus faecalis OG1RF after 18 hrs by twofold serial dilution method. The test is classed as functional. In outline:
as §3

Test [20] deals with T1, Quinolone resistance protein NorA (Staphylococcus aureus). The test is described as follows: Inhibition of NorA efflux pump in Staphylococcus aureus K1758 NorA efflux pump-deficient mutant assessed as increase in berberine accumulation at 3 uM. In outline:
(§5)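 Cells are grown at 37 °C to OD600 1.5 and washed twice in PBS. They are energised in PBS with 10 mM dextrose (OD ~0.8) for 1 h at 37 °C with aeration, washed, then diluted to OD ~0.3 in PBS. Compounds are added at 3 μM final. Accumulation is followed by fluorescence at ex/em 355/517 nm, with cell-free background subtracted.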

For test [21] the target is unchanged. The test is described as follows: Inhibition of NorA efflux pump in wild type Staphylococcus aureus 8325-4 assessed as increase in berberine accumulation at 3 uM. The method in brief:
as §5

Test [22] deals with Enterococcus faecalis. As to the kind of experiment: Antibacterial activity against Enterococcus faecalis V583 after 18 hrs by twofold serial dilution method. The test is classed as functional. The conditions noted are these: V583, 18 h. In outline: as §3
The target in test [23] is T1, Quinolone resistance protein NorA (Staphylococcus aureus). The test is described as follows: Inhibition of NorA efflux pump in Staphylococcus aureus K1758 NorA efflux pump-deficient mutant assessed as potentiation of EtBr uptake at 3 uM. The method in brief: (§6)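 Cells are prepared as for the accumulation assay: grown to OD600 1.5, washed in PBS, energised 1 h at 37 °C in PBS with 10 mM dextrose, then diluted to OD ~0.3 in PBS. The inhibitor (3 μM final) is added before ethidium bromide. Uptake is read by fluorescence at ex/em 530/600 nm, with cell-free background subtracted.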

For test [24] the target is unchanged. As to the kind of experiment: Inhibition of NorA efflux pump in Staphylococcus aureus K2378 overexpressing NorA efflux pump overexpressing NorA efflux pump assessed as increase in berberine accumulation at 3 uM. The method in brief:
as §5

For test [25], the system named is Enterococcus faecalis. The test is described as follows: Antibacterial activity against Enterococcus faecalis MMH594 after 18 hrs by twofold serial dilution method. The following applies: MMH594, 18 h. In kind it is functional. The method in brief:
as §3

Test [26] has as its target T1, Quinolone resistance protein NorA (Staphylococcus aureus). As to the kind of experiment: Inhibition of NorA efflux pump in wild type Staphylococcus aureus 8325-4 assessed as potentiation of EtBr uptake at 3 uM. In outline:
as §6

Test [27] shares this target. The test is described as follows: Inhibition of NorA efflux pump in Staphylococcus aureus K2378 overexpressing NorA efflux pump assessed as potentiation of EtBr uptake at 3 uM. In outline: as §6

The source made the active and inactive calls. The rule behind the calls is not given here. Where only a bound is given, the exact number is not on record here.

Turning to `COc1ccc2c(OCc3ccc4ccccc4c3)c3[n+](cc2c1OC)CCc1cc2c(cc1-3)OCO2.[Br-]`, the MIC in the test with Staphylococcus aureus [1] was 5.5 µM; in the test on Staphylococcus aureus [4], 10.9 µM; against Escherichia coli [7], 10.9 µM; in the test with Escherichia coli [8], 21.9 µM; in the test with Staphylococcus aureus [10], 21.9 µM; in the test with Escherichia coli [11], greater than 175 µM. For the same molecule, the minimum inhibitory concentration (MIC) with Escherichia coli [13] is greater than 175 µM. Besides, the Activity with Nucleic Acid [2] stood at 67%; in the test on Nucleic Acid [3], 30%; with Nucleic Acid [6], 100%; with Nucleic Acid [9], 15%; in the test with Nucleic Acid [17] it was 20%. The “fold change (FC)” value in the test on Staphylococcus aureus [5] was greater than 30; with Escherichia coli [12], 30; in the test on Staphylococcus aureus [14], 7; in the test on Staphylococcus aureus [15], 30; in the test with Escherichia coli [16], 15.

On to `COc1ccc2c(OCc3ccccn3)c3[n+](cc2c1OC)CCc1cc2c(cc1-3)OCO2.[Br-]`, for which the minimum inhibitory concentration (MIC) with Staphylococcus aureus [1] was 191 µM; in the test with Staphylococcus aureus [4] it was greater than 191 µM; in the test with Escherichia coli [7], 191 µM; in the test on Escherichia coli [8], 191 µM; in the test on Staphylococcus aureus [10], greater than 191 µM; with Escherichia coli [11], greater than 191 µM. This molecule also displayed an MIC in the test on Escherichia coli [13] greater than 191 µM. The “fold change (FC)” value was greater than 3 in the test with Staphylococcus aureus [5]; 2 in the test on Escherichia coli [12]; less than 5 in the test on Staphylococcus aureus [14]; less than 2 in the test on Staphylococcus aureus [15]; 2 in the test with Escherichia coli [16].

Turning to `COc1ccc2c(Cc3ccccc3-c3cc4cc([N+](=O)[O-])ccc4[nH]3)c3[n+](cc2c1OC)CCc1cc2c(cc1-3)OCO2`, the result in test [18], in test [20], in test [21], in test [23], in test [24] and in test [26] was Active. For the same molecule, in [27], the result was Active. Also, the MIC against Enterococcus faecalis [19] was 6.3 µM; against Staphylococcus aureus [1] it was 3.1 µM; in the test on Staphylococcus aureus [4], 3.1 µM; in the test with Escherichia coli [7], greater than 150 µM; against Enterococcus faecalis [22], 6.3 µM; against Escherichia coli [8], greater than 150 µM. Besides, the MIC is 3.1 µM against Staphylococcus aureus [10], greater than 150 µM in the test with Escherichia coli [11], greater than 150 µM in the test with Escherichia coli [13] and 6.3 µM in the test with Enterococcus faecalis [25].

`COc1ccc2c(OCc3ccc(C#N)cc3)c3[n+](cc2c1OC)CCc1cc2c(cc1-3)OCO2.[Br-]`: the minimal inhibitory concentration (MIC) with Staphylococcus aureus [1] is 91.4 µM; with Staphylococcus aureus [4], 183 µM; against Escherichia coli [7] it was 91.4 µM; against Escherichia coli [8], 45.7 µM; against Staphylococcus aureus [10], greater than 183 µM; with Escherichia coli [11], greater than 183 µM. The same molecule yielded an MIC in the test on Escherichia coli [13] greater than 183 µM. The “fold change (FC)” value in the test with Staphylococcus aureus [5] is on record as 4; in the test on Escherichia coli [12], 4; with Staphylococcus aureus [14] it was less than 2; in the test with Staphylococcus aureus [15], 2; in the test on Escherichia coli [16] it was 7.

In the case of `COc1ccc2cc3[n+](cc2c1OC)CCc1cc2c(cc1-3)OCO2` [BERBERINE CHLORIDE], the MIC was 650 µM against Enterococcus faecalis [19]; 40 µM in the test with Staphylococcus aureus [1]; 325 µM in the test with Staphylococcus aureus [4]; 325 µM with Escherichia coli [7]; greater than 650 µM against Enterococcus faecalis [22]; 325 µM in the test with Escherichia coli [8]. The minimum inhibitory concentration (MIC) was greater than 650 µM against Staphylococcus aureus [10], greater than 2600 µM with Escherichia coli [11], greater than 2600 µM in the test on Escherichia coli [13] and greater than 650 µM in the test with Enterococcus faecalis [25].

For the molecule `COc1ccc2c(OCc3ccccc3)c3[n+](cc2c1OC)CCc1cc2c(cc1-3)OCO2.[Br-]`, the minimum inhibitory concentration (MIC) was 12 µM against Staphylococcus aureus [1]; 24 µM with Staphylococcus aureus [4]; 12 µM in the test with Escherichia coli [7]; 24 µM in the test with Escherichia coli [8]; 95.8 µM in the test with Staphylococcus aureus [10]; greater than 192 µM against Escherichia coli [11]. This molecule also displayed a minimal inhibitory concentration (MIC) in the test with Escherichia coli [13] greater than 192 µM. The “fold change (FC)” value in the test on Staphylococcus aureus [5] came to 7; in the test with Escherichia coli [12], 27; in the test with Staphylococcus aureus [14], 3; in the test on Staphylococcus aureus [15], 14; in the test with Escherichia coli [16], 14.
